Calls of active or inactive are those of the source. The rule behind the calls is not given here.
Key:
[1] = Half life in Rhesus monkey at 15 mg/kg by LS/MS/MS analysis; format: ADME, organism-based, Macaca mulatta; design: dose 15 mg/kg; conditions: in vivo
[2] = Cmax in common marmoset at 40 mg/kg, po BID measured on day 7 by […] analysis; format: ADME, organism-based, Callithrix jacchus; design: dose 40 mg/kg, route oral; conditions: in vivo
How it was run: (§1)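 Oral levofloxacin, 40 mg/kg twice daily in banana milkshake for 7 consecutive days. Day-7 sampling: predose and 1, 4 and 8 h (group A, n=3); 0.5, 2, 6 and 12 h (group B, n=3). Lithium-heparin plasma was held at −70°C and quantified by LC-MS/MS-ESI against spiked-plasma standards (0.1–50 μg/ml). PK parameters were derived.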

[3] = system: Callithrix jacchus; experiment: AUC in common marmoset at 40 mg/kg, po BID measured on day 7 by […] analysis; format: ADME, organism-based, Plasma; design: dose 40 mg/kg, route oral; conditions: in vivo; how it was run: as §1
[4] = system: Rhesus monkey; experiment: AUC (0 to infinity) in Rhesus monkey at 15 mg/kg by […] analysis; format: ADME, organism-based, Macaca mulatta, Plasma; design: time infinity, dose 15 mg/kg; conditions: in vivo
[5] = Tmax in Rhesus monkey at 15 mg/kg by […] analysis; format: ADME, organism-based, Macaca mulatta; design: dose 15 mg/kg; conditions: in vivo
[6] = Cmax in Rhesus monkey at 15 mg/kg followed by 4 mg/kg in 12 hrs dosing interval by […] analysis; format: ADME, organism-based, Macaca mulatta; design: dose 15 mg/kg; conditions: in vivo
[7] = Cmax in common marmoset at 40 mg/kg, po measured on day 1 by […] analysis; format: ADME, organism-based, Callithrix jacchus; design: dose 40 mg/kg, route oral; conditions: in vivo
How it was run: (§2)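 Six marmosets (25–64 months, 310–560 g) received one oral 40 mg/kg levofloxacin dose in banana milkshake. Two groups of three were bled at 0.5, 2 and 6 h or at 1, 4 and 8 h. Lithium-heparin plasma was stored at −70°C and assayed by LC-MS/MS-ESI against a spiked-plasma calibration curve (0.1–50 μg/ml). PK parameters were derived from the pooled profile.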

[8] = Cmax in common marmoset at 40 mg/kg, po BID measured on day 1 by […] analysis; format: ADME, organism-based, Callithrix jacchus; design: dose 40 mg/kg, route oral; conditions: in vivo
How it was run: (§3)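 Marmosets were dosed orally with 40 mg/kg levofloxacin twice daily in banana milkshake for 7 days. On day 1, group A (n=3) was bled predose and at 1, 4 and 8 h, and group B (n=3) at 0.5, 2, 6 and 12 h. Heparinised plasma was stored at −70°C and measured by LC-MS/MS-ESI (calibration 0.1–50 μg/ml). PK parameters were calculated.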

[9] = Half life in human at 500 mg, po by LS/MS/MS analysis; format: ADME, organism-based; conditions: in vivo
[10] = Cmax in human at 500 mg, po by […] analysis; conditions: in vivo
[11] = Cmax in human at 500 mg, po QD measured on day 10 by […] analysis; conditions: in vivo
[12] = Tmax in human at 500 mg, po QD measured on day 10 by […] analysis; format: ADME, organism-based; conditions: in vivo
[13] = system: Rhesus monkey; experiment: AUC (0 to infinity) in Rhesus monkey at 15 mg/kg followed by 4 mg/kg in 12 hrs dosing interval by […] analysis; format: ADME, organism-based, Macaca mulatta, Plasma; design: dose 15 mg/kg, time infinity; conditions: in vivo
[14] = Half life in common marmoset at 40 mg/kg, po measured on day 1 by […] analysis; format: ADME, organism-based, Callithrix jacchus; design: dose 40 mg/kg, route oral; conditions: in vivo; how it was run: as §2
[15] = system: Homo sapiens; experiment: AUC (0 to infinity) in human at 500 mg, po QD measured on day 10 by […] analysis; format: ADME, organism-based, Plasma; design: dose 500 mg, route oral, time infinity; conditions: in vivo
[16] = Tmax in Rhesus monkey at 15 mg/kg followed by 4 mg/kg in 12 hrs dosing interval by […] analysis; format: ADME, organism-based, Macaca mulatta; conditions: in vivo
[17] = Half life in human at 500 mg, po QD measured on day 10 by LS/MS/MS analysis; format: ADME, organism-based; conditions: in vivo
[18] = system: Callithrix jacchus; experiment: AUC in common marmoset at 40 mg/kg, po BID measured on day 1 by […] analysis; format: ADME, organism-based, Plasma; design: dose 40 mg/kg, route oral; conditions: in vivo; how it was run: as §3
[19] = system: Callithrix jacchus; experiment: AUC in common marmoset at 40 mg/kg, po measured on day 1 by […] analysis; format: ADME, organism-based, Plasma; design: dose 40 mg/kg, route oral; conditions: in vivo; how it was run: as §2
[20] = Half life in common marmoset at 40 mg/kg, po BID measured on day 7 by […] analysis; format: ADME, organism-based, Callithrix jacchus; design: dose 40 mg/kg, route oral; conditions: in vivo; how it was run: as §1
[21] = Half life in common marmoset at 40 mg/kg, po BID measured on day 1 by […] analysis; format: ADME, organism-based, Callithrix jacchus; design: dose 40 mg/kg, route oral; conditions: in vivo; how it was run: as §3
[22] = Cmax in Rhesus monkey at 15 mg/kg by […] analysis; format: ADME, organism-based, Macaca mulatta; design: dose 15 mg/kg; conditions: in vivo
[23] = Tmax in human at 500 mg, po by […] analysis; format: ADME, organism-based; conditions: in vivo
[24] = Half life in Rhesus monkey at 15 mg/kg followed by 4 mg/kg in 12 hrs dosing interval by LS/MS/MS analysis; format: ADME, organism-based, Macaca mulatta; conditions: in vivo
[25] = Tmax in common marmoset at 40 mg/kg, po BID measured on day 7 by […] analysis; format: ADME, organism-based, Callithrix jacchus; design: dose 40 mg/kg, route oral; conditions: in vivo; how it was run: as §1
[26] = system: Homo sapiens; experiment: AUC (0 to infinity) in human at 500 mg, po by […] analysis; format: ADME, organism-based, Plasma; design: dose 500 mg, time infinity, route oral; conditions: in vivo
[27] = system: Francisella tularensis; experiment: Antimicrobial activity against Francisella tularensis SCHU S4 infected in common marmoset assessed as survival of marmoset at 16.5 mg/kg BID for 10 days measured on day 24; format: functional, organism-based; design: dose 16.5 mg/kg

C[C@H]1COc2c(N3CCN(C)CC3)c(F)cc3c(=O)c(C(=O)O)cn1c23.C[C@H]1COc2c(N3CCN(C)CC3)c(F)cc3c(=O)c(C(=O)O)cn1c23.O [LEVOFLOXACIN]
half-life [1]: 2 h
Cmax [2]: 20900 ng/mL
AUC [3]: 81.4 µg/mL/h
AUC [4]: 21300 ng·h/mL
Tmax [5]: 1.5 h
Cmax [6]: 5300 ng/mL
Cmax [7]: 18800 ng/mL
Cmax [8]: 16500 ng/mL
half-life [9]: 6.4 h
Cmax [10]: 8500 ng/mL
Cmax [11]: 5700 ng/mL
Tmax [12]: 1.1 h
AUC [13]: 33400 ng·h/mL
half-life [14]: 3.9 h
AUC [15]: 47500 ng·h/mL
Tmax [16]: 2.2 h
half-life [17]: 7.6 h
AUC [18]: 63.6 µg/mL/h
AUC [19]: 112.4 µg/mL/h
half-life [20]: 2.3 h
half-life [21]: 2.4 h
Cmax [22]: 5100 ng/mL
Tmax [23]: 1.5 h
half-life [24]: 3.4 h
Tmax [25]: 0.5 h
AUC [26]: 56300 ng·h/mL
Activity [27]: Active

Reference: ChEMBL document CHEMBL1671723, “Bioavailability and efficacy of levofloxacin against Francisella tularensis in the common marmoset (Callithrix jacchus)” (Antimicrob Agents Chemother, 2010)
